Measurements published in ChEMBL document CHEMBL4431302, “Vobatensines A-F, Cytotoxic Iboga-Vobasine Bisindoles from Tabernaemontana corymbosa” (J Nat Prod, 2016).

Experiments:
[1] = test system: MCF7; assay: Growth inhibition of human MCF7 cells after 72 hrs by MTT assay; type: functional, cell-based; settings: MCF7, 72 h
How it was run: (§1)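 Cytotoxicity run by a previously reported procedure, with vincristine and cisplatin as positive controls.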

[2] = test system: A549; assay: Growth inhibition of human A549 cells after 72 hrs by MTT assay; type: functional, cell-based; settings: A549, 72 h; how it was run: as §1
[3] = test system: KB/VJ300; assay: Growth inhibition of human KB/VJ300 cells after 72 hrs by MTT assay; type: functional, cell-based; settings: KB/VJ300, 72 h; how it was run: as §1
[4] = test system: HT-29; assay: Growth inhibition of human HT-29 cells after 72 hrs by MTT assay; type: functional, cell-based; settings: HT-29, 72 h; how it was run: as §1
[5] = test system: LNCaP; assay: Growth inhibition of human LNCAP cells after 72 hrs by MTT assay; type: functional, cell-based; how it was run: as §1
[6] = Growth inhibition of human KB/S cells after 72 hrs by MTT assay; type: functional; how it was run: as §1
[7] = test system: HCT-116; assay: Growth inhibition of human HCT116 cells after 72 hrs by MTT assay; type: functional, cell-based; settings: HCT-116, 72 h; how it was run: as §1
[8] = test system: KB/VJ300; assay: Growth inhibition of human KB/VJ300 cells after 72 hrs in presence of vincristine by MTT assay; type: functional, cell-based; settings: KB/VJ300, 72 h
How it was run: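 Vincristine-resistant KB/VJ300 cells were exposed to test compound together with vincristine at 0.1 μg/mL, a multidrug-resistance reversal set-up. Cytotoxicity was run by a previously reported procedure, with vincristine and cisplatin as positive controls.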

[9] = test system: PC-3; assay: Growth inhibition of human PC3 cells after 72 hrs by MTT assay; type: functional, cell-based; settings: PC-3, 72 h; how it was run: as §1
[10] = test system: MDA-MB-231; assay: Growth inhibition of human MDA-MB-231 cells after 72 hrs by MTT assay; type: functional, cell-based; settings: MDA-MB-231, 72 h; how it was run: as §1

IC50 [1] [µM]	IC50 [2] [µM]	IC50 [3] [µM]	IC50 [4] [µM]	IC50 [5] [µM]	IC50 [7] [µM]	IC50 [8] [µM]	IC50 [9] [µM]	IC50 [10] [µM]	Compound	IC50 [6] [µM]
> 10	> 10	10 to 30	7.2	> 10	9.7	9 to 9.2	5.6	> 10	C/C=C1/CN(C)[C@H]2Cc3c([nH]c4ccccc34)[C@@H](c3cc4c(cc3OC)[C@@]3(O)CCN5C[C@H]6C[C@H](CC)[C@H]5[C@@H](C6)C3=N4)C[C@H]1[C@@H]2C(=O)OC	> 10
8.8	9.7	7.2	1.2	> 10	3	> 10	5.7	3.9	C/C=C1/CN(C)[C@H]2Cc3c([nH]c4ccccc34)[C@@H](c3cc4[nH]c5c(c4cc3OC)CCN3C[C@H]4C[C@H]([C@@H](C)O)[C@H]3[C@H]5C4)C[C@H]1[C@@H]2C(=O)OC	8.2
9.3	9.6	8.1	2.4	> 10	3.5	8.6	6.9	3.6	CC[C@@H]1CN(C)[C@H]2Cc3c([nH]c4ccccc34)[C@@H](c3cc4[nH]c5c(c4cc3OC)CCN3C[C@H]4C[C@H]([C@@H](C)O)[C@H]3[C@H]5C4)C[C@H]1[C@@H]2C(=O)OC	8
8.6	9.2	> 10	1.3	> 10	6.7	> 10	5.4	4.5	C/C=C1/CN2CC[C@]34C(=C(C=O)C1C[C@H]23)Nc1cc([C@H]2C[C@@H]3/C(=C\C)CN(C)[C@@H](Cc5c2[nH]c2ccccc52)[C@H]3C(=O)OC)ccc14	> 10
9.4	9.1	9.1	2.9	10	7.1	3.3	8.8	7.7	C/C=C1/CN(C)[C@H]2Cc3c([nH]c4ccccc34)[C@@H](c3cc4c(cc3OC)C(=O)[C@@]3(CCN5C[C@H]6C[C@H](CC)[C@H]5[C@H]3C6)N4)C[C@H]1[C@@H]2C(=O)OC	8.3
3.4	> 10	8.3	0.92	> 10	2.9	9.3	3.5	2.8	CC[C@@H]1CN(C)[C@H]2Cc3c([nH]c4ccccc34)[C@@H](c3cc4[nH]c5c(c4cc3OC)CCN3C[C@H]4C[C@H](CC)[C@H]3[C@H]5C4)C[C@H]1[C@@H]2C(=O)OC	8
7.5	8.4	> 10	1.8	> 10	7.8	5.1	8.1	3.3	CC[C@@H]1CN(C)[C@H]2Cc3c([nH]c4ccccc34)[C@@H](c3cc4c(cc3OC)C(=O)[C@@]3(CCN5C[C@H]6C[C@H](CC)[C@H]5[C@H]3C6)N4)C[C@H]1[C@@H]2C(=O)OC	> 10
–	–	> 10	–	–	–	4.6	–	–	COc1ccc(CCN(C)CCCC(C#N)(c2ccc(OC)c(OC)c2)C(C)C)cc1OC (stereo not given) [VERAPAMIL]	> 10
–	–	6.6	–	–	–	–	–	–	CC[C@]1(O)C[C@H]2CN(CCc3c([nH]c4ccccc34)[C@@](C(=O)OC)(c3cc4c(cc3OC)N(C=O)[C@H]3[C@@](O)(C(=O)OC)[C@H](OC(C)=O)[C@]5(CC)C=CCN6CC[C@]43[C@@H]65)C2)C1 [VINCRISTINE]	0.0024
> 10	> 10	10 to 30	1.9	> 10	7.4	9 to 9.6	7.7	4.6	C/C=C1/CN(C)[C@H]2Cc3c([nH]c4ccccc34)[C@@H](c3c(OC)ccc4[nH]c5c(c34)CCN3C[C@H]4C[C@H](CC)[C@H]3[C@H]5C4)C[C@H]1[C@@H]2C(=O)OC	> 10

Compound	IC50 [1] [µM]	IC50 [2] [µM]	IC50 [3] [µM]	IC50 [4] [µM]	IC50 [5] [µM]	IC50 [7] [µM]	IC50 [8] [µM]	IC50 [9] [µM]	IC50 [10] [µM]	IC50 [6] [µM]
C/C=C1/CN(C)[C@H]2Cc3c([nH]c4ccccc34)[C@@H](c3cc4[nH]c5c(c4cc3OC)CCN3C[C@H]4C[C@H](CC)[C@H]3[C@H]5C4)C[C@H]1[C@@H]2C(=O)OC	6	6.8	5	0.93	> 10	1.6	7	2.8	2.5	5.3
